# From ChEMBL document CHEMBL1275283, “Synthesis and evaluation of novel stearoyl-CoA desaturase 1 inhibitors: 1'-{6-[5-(pyridin-3-ylmethyl)-1,3,4-oxadiazol-2-yl]pyridazin-3-yl}-3,4-dihydrospiro[chromene-2,4'-piperidine] analogs” (Eur J Med Chem, 2010)
# The source made the active and inactive calls. The rule behind the calls is not given here.
# Columns and labels:
# Mus musculus [1] = test: Toxicity in C57BL/6J mouse assessed change in size of Harderian gland at 3 to 10 mg/kg, po QD for 7 days measured post last dose; format: organism-based; set-up: dose 3-10 mg/kg, route oral; details: in vivo, 168 h
# [2] = Aqueous solubility of the compound at neutral JP-2 solution of pH 6.8 by HPLC analysis; format: physicochemical
# Summary of the method: (§1)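 Solubility measured in purchased aqueous acidic JP-1 (pH 1.2) or neutral JP-2 (pH 6.8) media. Samples analyzed by HPLC, with UV peak area compared to a calibration standard of 250 µM compound in CH3CN/water 1:1. Means of at least two experiments.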
# Mus musculus [3] = test: Inhibition of delta-(9)-desaturase in po dosed C57BL/6J mouse assessed as reduction in plasma desaturation index (C18:1/C18:0) QD for 7 days measured post last dose; format: functional, organism-based
# Summary of the method: (§2)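 Nine-week-old male C57BL/6J mice on a high-carbohydrate diet (77.8 kcal% carbohydrate) for 7 days. Oral gavage once daily each evening at 0.3, 1, 3 or 10 mg/kg in propylene glycol/Tween 80 (4/1); n = 4. Serum taken the morning after the seventh dose, saponified in methanolic KOH and extracted with hexane. Index is oleate/stearate.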
# [4] = Metabolic stability of the compound in mouse liver microsomes after 30 mins; format: ADME, Microsome; details: read-out: Stability
# Summary of the method: (§3)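 Stability reported as % parent remaining after 30 min incubation with murine or human liver microsomes. Means of at least two experiments.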
# [5] = AUC (0 to 8 hrs) in C57BL/6J mouse at 20 mg/kg, po; format: ADME, organism-based; set-up: time < 8 hr, dose 20 mg/kg, route oral; details: plasma
# Summary of the method: (§4)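 Oral gavage via intubation tube at 20 mg/kg in propylene glycol/Tween 4:1, n = 3 C57BL/6J mice. Plasma sampled up to 8 h after dosing. Values are arithmetic means of at least two experiments.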
# Mus musculus [6] = test: Inhibition of delta-(9)-desaturase in C57BL/6J mouse assessed as reduction in plasma desaturation index (C18:1/C18:0) at 10 mg/kg, po QD for 7 days measured post last dose; format: functional; details: 168 h; summary of the method: as §2
# Cytochrome P450 2C19 = Cytochrome P450 2C19 (Homo sapiens, UniProt P33261); test: Inhibition of CYP2C19; format: ADME
# Cytochrome P450 3A4 = Cytochrome P450 3A4 (Homo sapiens, UniProt P08684); test: Inhibition of CYP3A4; format: ADME
# Mus musculus [7] = test: Toxicity in C57BL/6J mouse assessed occurrence of mild eye fissures at 3 to 10 mg/kg, po QD for 7 days measured post last dose; format: organism-based; set-up: dose 3-10 mg/kg, route oral; details: in vivo, 168 h
# [8] = Volume of distribution in C57BL/6J mouse at 5 mg/kg, iv up to 8 hrs; format: ADME, organism-based; set-up: dose 5 mg/kg, route intravenous; details: in vivo
# Summary of the method: (§5)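 Single intravenous tail-vein injection, 5 mg/kg in DMA/Tween80/saline 10:10:80, C57BL/6J mice (n = 2). Plasma collected up to 8 h post-dose. Means of at least two experiments.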
# Stearoyl-CoA desaturase [9] = target: T1, Stearoyl-CoA desaturase (Homo sapiens, UniProt O00767); test: Inhibition of SCD1 in HEK293A cell microsomes assessed as reduction in conversion of [14C]stearic acid to [14C]oleic acid after 30 mins; set-up: species or system HEK293-A, Microsome
# T1 sequence (O00767 whole entry): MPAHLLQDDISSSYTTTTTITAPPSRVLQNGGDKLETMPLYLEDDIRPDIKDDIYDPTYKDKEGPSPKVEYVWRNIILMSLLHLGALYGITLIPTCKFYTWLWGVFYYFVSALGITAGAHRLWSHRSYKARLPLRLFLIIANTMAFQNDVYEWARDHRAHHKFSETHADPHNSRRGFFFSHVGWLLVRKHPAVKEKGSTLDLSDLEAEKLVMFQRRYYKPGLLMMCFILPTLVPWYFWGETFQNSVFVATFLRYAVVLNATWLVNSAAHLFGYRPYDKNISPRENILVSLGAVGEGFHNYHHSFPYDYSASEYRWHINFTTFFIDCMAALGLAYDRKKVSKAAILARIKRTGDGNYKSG
# [10] = Half life in C57BL/6J mouse at 5 mg/kg, iv; format: ADME, organism-based; set-up: dose 5 mg/kg, route intravenous; details: in vivo; summary of the method: as §5
# Mus musculus [11] = test: Toxicity in C57BL/6J mouse assessed change in size of […] at 3 to 10 mg/kg, po QD for 7 days measured post last dose; format: organism-based; set-up: dose 3-10 mg/kg, route oral; details: in vivo, 168 h
# [12] = Tmax in C57BL/6J mouse at 20 mg/kg, po; format: ADME, organism-based; set-up: dose 20 mg/kg, route oral; details: in vivo; summary of the method: as §4
# [13] = Metabolic stability of the compound in human liver microsomes after 30 mins; format: ADME, Microsome; details: read-out: Stability; summary of the method: as §3
# Mus musculus [14] = test: Inhibition of delta-(9)-desaturase in C57BL/6J mouse assessed as reduction in plasma desaturation index (C18:1/C18:0) at 0.3 mg/kg, po QD for 7 days measured post last dose; format: functional; details: 168 h; summary of the method: as §2
# Cytochrome P450 2D6 = Cytochrome P450 2D6 (Homo sapiens, UniProt P10635); test: Inhibition of CYP2D6; format: ADME
# Acyl-CoA desaturase 1 = target: T2, Acyl-CoA desaturase 1 (Mus musculus, UniProt P13516); test: Inhibition of SCD1 in mouse microsome assessed as reduction in conversion of [14C]stearic acid to [14C]oleic acid after 30 mins; format: microsomes
# T2 sequence (P13516 whole entry): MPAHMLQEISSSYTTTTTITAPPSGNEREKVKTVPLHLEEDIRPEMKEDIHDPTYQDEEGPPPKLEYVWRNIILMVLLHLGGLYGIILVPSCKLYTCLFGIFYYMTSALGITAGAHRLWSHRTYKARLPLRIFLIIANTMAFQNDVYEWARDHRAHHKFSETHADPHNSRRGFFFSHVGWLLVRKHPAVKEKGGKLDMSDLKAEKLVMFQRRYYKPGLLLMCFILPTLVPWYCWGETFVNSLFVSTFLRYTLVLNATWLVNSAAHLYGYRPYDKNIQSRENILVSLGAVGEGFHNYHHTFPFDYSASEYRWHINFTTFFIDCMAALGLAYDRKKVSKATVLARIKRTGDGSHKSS
# [15] = Aqueous solubility of the compound at acidic JP-1 solution of pH 1.2 by HPLC analysis; format: physicochemical; summary of the method: as §1
# [16] = Cmax in C57BL/6J mouse at 20 mg/kg, po up to 8 hrs; format: ADME, organism-based; set-up: dose 20 mg/kg, route oral; details: in vivo; summary of the method: as §4
# Mus musculus [17] = test: Inhibition of delta-(9)-desaturase in C57BL/6J mouse assessed as reduction in plasma desaturation index (C18:1/C18:0) at 1 mg/kg, po QD for 7 days measured post last dose; format: functional, organism-based; set-up: dose 1 mg/kg; summary of the method: as §2
# Mus musculus [18] = test: Toxicity in C57BL/6J mouse assessed as abnormalities in skin at 10 mg/kg, po QD for 7 days measured post last dose; format: organism-based; set-up: dose 10 mg/kg, route oral; details: in vivo, 168 h
# Stearoyl-CoA desaturase [19] = target: T1, Stearoyl-CoA desaturase; test: Inhibition of human SCD1 expressed in HEK293A cells assessed as reduction in conversion of [14C]stearic acid to [14C]oleic acid after 30 mins; format: cell-based, HEK293-A
# Summary of the method: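 293A cells stably expressing human SCD1 (G418-selected) grown to confluence in DMEM + 10% FBS. Cells preincubated with compound 30 min, then given 0.1 µCi [14C]stearate for 4 h. Lipids saponified in KOH, separated by AgNO3-TLC, and the [14C]oleate/[14C]stearate ratio used as activity. IC50 derived from this read-out.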
# [20] = Half life in C57BL/6J mouse at 20 mg/kg, po; format: ADME, organism-based; set-up: dose 20 mg/kg, route oral; details: in vivo; summary of the method: as §4
# Cytochrome P450 2C9 = Cytochrome P450 2C9 (Homo sapiens, UniProt P11712); test: Inhibition of CYP2C9; format: ADME
# Mus musculus [21] = test: Inhibition of liver SCD1 activity in po dosed db/db mouse assessed as reduction in conversion of [14C]stearic acid to [14C]oleic acid; format: functional; details: read-out: ID50 (the source's name)
# Summary of the method: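 Seven-week-old male db/db mice dosed by oral gavage 2 h before i.p. [14C]stearate (100 µCi/kg in saline with 2% BSA). Livers harvested 1 h later and homogenized in cold PBS. Saponified homogenate analyzed by AgNO3-TLC for the [14C]oleate/[14C]stearate ratio. ID50 is the dose giving 50% inhibition.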
# Cytochrome P450 1A2 = target: T3, Cytochrome P450 1A2 (Homo sapiens, UniProt P05177); test: Inhibition of CYP1A2; format: ADME
# T3 sequence (P05177 whole entry): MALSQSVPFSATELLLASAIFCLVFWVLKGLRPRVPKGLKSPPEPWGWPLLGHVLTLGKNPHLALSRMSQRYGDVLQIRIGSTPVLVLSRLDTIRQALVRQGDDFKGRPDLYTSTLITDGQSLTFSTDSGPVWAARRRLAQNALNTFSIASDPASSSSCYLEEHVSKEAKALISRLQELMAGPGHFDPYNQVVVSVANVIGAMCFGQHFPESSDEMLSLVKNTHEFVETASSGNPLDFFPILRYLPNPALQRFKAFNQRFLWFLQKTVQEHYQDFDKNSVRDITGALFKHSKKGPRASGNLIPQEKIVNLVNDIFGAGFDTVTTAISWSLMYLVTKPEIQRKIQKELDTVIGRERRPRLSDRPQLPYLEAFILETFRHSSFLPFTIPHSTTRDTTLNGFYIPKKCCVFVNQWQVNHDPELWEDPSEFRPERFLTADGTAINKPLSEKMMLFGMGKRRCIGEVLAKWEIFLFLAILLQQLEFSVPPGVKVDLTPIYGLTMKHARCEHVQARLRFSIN
# [22] = Oral bioavailability in C57BL/6J mouse at 20 mg/kg up to 8 hrs; format: ADME, organism-based; details: in vivo
# Summary of the method: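 Bioavailability derived from plasma exposure after oral dosing (20 mg/kg, PG/Tween 4:1 by intubation tube, n = 3) and intravenous tail-vein dosing (5 mg/kg, DMA/Tween80/saline 10:10:80, n = 2) in C57BL/6J mice. Plasma sampled up to 8 h.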
# [23] = Clearance in C57BL/6J mouse at 5 mg/kg, iv up to 8 hrs; format: ADME, organism-based; set-up: dose 5 mg/kg, route intravenous; details: in vivo; summary of the method: as §5
# Mus musculus [24] = test: Toxicity in C57BL/6J mouse assessed change in organ morphology up to 10 mg/kg, po QD for 7 days measured post last dose by autopsy; format: organism-based; set-up: dose 10 mg/kg, route oral; details: in vivo, 168 h
# Stearoyl-CoA desaturase [25] = target: T1, Stearoyl-CoA desaturase; test: Inhibition of human SCD1
# Summary of the method: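 Microsomes from 293A cells as the human SCD1 source, preincubated with compound for 10 min at room temperature. Reaction run 60 min at 37 °C in pH 7.4 phosphate buffer with ATP 1 mM, NADH 1.25 mM, CoA and [14C] stearate. Product saponified and separated on AgNO3-TLC. Activity is the [14C] oleate/stearate ratio. IC50 by linear regression; mean of ≥2 experiments.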
# Sequence of Cytochrome P450 2C19 (P33261 whole entry): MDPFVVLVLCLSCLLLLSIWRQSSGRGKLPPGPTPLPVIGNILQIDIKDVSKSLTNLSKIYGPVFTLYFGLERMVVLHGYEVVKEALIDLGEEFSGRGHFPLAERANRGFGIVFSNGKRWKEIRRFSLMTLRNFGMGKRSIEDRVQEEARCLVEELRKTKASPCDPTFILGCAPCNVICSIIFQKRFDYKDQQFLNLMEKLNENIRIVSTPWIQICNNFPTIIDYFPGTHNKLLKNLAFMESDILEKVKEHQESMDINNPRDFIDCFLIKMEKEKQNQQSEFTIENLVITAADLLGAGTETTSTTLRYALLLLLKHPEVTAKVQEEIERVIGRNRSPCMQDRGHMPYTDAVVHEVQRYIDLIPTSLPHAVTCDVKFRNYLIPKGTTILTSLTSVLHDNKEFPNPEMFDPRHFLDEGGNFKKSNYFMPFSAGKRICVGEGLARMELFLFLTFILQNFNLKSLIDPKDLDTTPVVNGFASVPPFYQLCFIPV
# Sequence of Cytochrome P450 3A4 (P08684 whole entry): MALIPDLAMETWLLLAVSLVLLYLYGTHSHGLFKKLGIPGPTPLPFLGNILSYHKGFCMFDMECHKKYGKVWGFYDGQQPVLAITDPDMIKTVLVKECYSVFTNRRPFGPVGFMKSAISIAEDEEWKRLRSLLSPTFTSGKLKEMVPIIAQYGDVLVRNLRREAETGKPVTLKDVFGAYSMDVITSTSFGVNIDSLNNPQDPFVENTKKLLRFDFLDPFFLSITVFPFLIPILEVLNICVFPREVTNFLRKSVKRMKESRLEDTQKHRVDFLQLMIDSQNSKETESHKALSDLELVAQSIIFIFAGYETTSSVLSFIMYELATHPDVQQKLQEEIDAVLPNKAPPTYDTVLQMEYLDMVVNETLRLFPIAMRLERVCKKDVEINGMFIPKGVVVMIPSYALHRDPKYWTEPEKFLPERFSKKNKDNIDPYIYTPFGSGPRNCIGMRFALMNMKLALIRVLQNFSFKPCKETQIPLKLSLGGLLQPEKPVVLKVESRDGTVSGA
# Sequence of Cytochrome P450 2C9 (P11712 whole entry): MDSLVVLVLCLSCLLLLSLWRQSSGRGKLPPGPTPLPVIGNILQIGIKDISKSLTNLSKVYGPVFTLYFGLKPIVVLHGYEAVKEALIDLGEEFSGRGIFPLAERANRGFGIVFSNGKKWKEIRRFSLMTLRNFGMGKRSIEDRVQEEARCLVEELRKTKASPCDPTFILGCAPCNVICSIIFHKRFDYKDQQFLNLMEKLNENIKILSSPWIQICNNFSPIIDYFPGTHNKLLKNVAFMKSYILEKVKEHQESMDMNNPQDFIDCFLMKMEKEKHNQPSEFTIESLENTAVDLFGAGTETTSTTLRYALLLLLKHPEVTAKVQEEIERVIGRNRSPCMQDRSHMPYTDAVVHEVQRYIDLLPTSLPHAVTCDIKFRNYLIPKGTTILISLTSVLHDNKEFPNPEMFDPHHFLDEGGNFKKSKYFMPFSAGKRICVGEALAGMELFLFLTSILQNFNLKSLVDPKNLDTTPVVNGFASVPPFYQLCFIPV
# Sequence of Cytochrome P450 2D6 (P10635 whole entry): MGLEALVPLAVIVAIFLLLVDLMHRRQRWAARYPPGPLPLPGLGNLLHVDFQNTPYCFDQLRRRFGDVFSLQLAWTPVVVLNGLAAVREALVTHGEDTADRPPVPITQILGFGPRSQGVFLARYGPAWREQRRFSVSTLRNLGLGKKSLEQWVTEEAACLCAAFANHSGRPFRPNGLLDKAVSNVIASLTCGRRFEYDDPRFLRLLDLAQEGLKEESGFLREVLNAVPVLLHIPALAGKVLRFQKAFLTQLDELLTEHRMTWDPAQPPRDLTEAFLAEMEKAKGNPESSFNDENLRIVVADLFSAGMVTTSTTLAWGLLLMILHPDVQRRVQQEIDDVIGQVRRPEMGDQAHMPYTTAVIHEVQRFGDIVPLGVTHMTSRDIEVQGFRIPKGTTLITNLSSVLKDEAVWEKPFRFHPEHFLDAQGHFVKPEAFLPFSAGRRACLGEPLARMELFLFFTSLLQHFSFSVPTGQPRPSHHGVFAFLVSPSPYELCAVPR
SMILES,solubility [2] [µM],AUC(0-t) at 8 h [5] [ng·h/mL],IC50 (Stearoyl-CoA desaturase [9]) [nM],Tmax [12] [min],IC50 (Acyl-CoA desaturase 1) [nM],solubility [15] [µM],Cmax [16] [ng/mL],IC50 (Stearoyl-CoA desaturase [19]) [nM],half-life [20] [min],ED50 (Mus musculus [21]) [mg/kg],other results
Fc1cccc2c1CCC1(CCN(c3ccc(-c4nnc(Cc5cccnc5)o4)nn3)CC1)O2,< 0.5,6800,0.3,78,2,> 100,2900,0.7,60,0.6,Activity (Mus musculus [1]): Non-toxic; inhibition (Mus musculus [3]): Dose-dependent effect; remaining at 0.5 h [4]: 51%; inhibition in vivo at 10 mg/kg (Mus musculus [6]): 66%; IC50 (Cytochrome P450 2C19): 14000 nM; IC50 (Cytochrome P450 3A4): 1600 nM; Activity (Mus musculus [7]): Toxic; Vd [8]: 1.3 L/kg; half-life [10]: 24 min; Activity (Mus musculus [11]): Non-toxic; remaining at 0.5 h [13]: 65%; inhibition in vivo at 0.3 mg/kg (Mus musculus [14]): 32%; IC50 (Cytochrome P450 2D6): 27000 nM; inhibition (Mus musculus [17]): Active; Activity (Mus musculus [18]): Non-toxic; IC50 (Cytochrome P450 2C9): 3000 nM; IC50 (Cytochrome P450 1A2): 18000 nM; bioavailability [22]: > 95%; clearance [23]: 53 mL/min/kg; Activity (Mus musculus [24]): Non-toxic
Clc1cccc2c1CCC1(CCN(c3ccc(-c4nnc(Cc5cccnc5)o4)nn3)CC1)O2,< 0.5,1400,0.06,48,0.04,> 50,690,1,42,1,–
Fc1ccc(F)c2c1CCC1(CCN(c3ccc(-c4nnc(Cc5cccnc5)o4)nn3)CC1)O2,–,–,0.1,–,0.5,–,–,1,–,< 2,–
O=C(NCCc1cccnc1)c1ccc(N2CCC3(CCc4ccccc4O3)CC2)nn1,–,–,27,–,10,–,–,76,–,5,–
FC(F)(F)c1cccc2c1CCC1(CCN(c3ccc(-c4nnc(Cc5cccnc5)o4)nn3)CC1)O2,< 0.5,–,0.03,–,0.06,88,–,–,–,0.4,IC50 (Stearoyl-CoA desaturase [25]): 0.03 nM
